Structures are written as SMILES. Active and inactive are the calls of the source. No cut-off for these calls is given here. Some results are limits rather than exact numbers.

In test [1] the target is 72 kDa type IV collagenase (Homo sapiens, UniProt P08253). Briefly: Inhibition of human recombinant pro-MMP2 by spectrofluorimeter. An outline of the steps:
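Pro-MMP-2 activated with […], 37 °C, 2 h. Assay: 1–2 nM enzyme in 50 mM Tris–HCl pH 7.5, 150 mM NaCl, 5 mM CaCl₂, 25 °C; 30 min inhibitor preincubation, then quenched fluorogenic substrate.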

Test [2] concerns the target Matrix metalloproteinase-14 (Homo sapiens, UniProt P50281). Nature of the test: Inhibition of human recombinant MMP14 catalytic domain by spectrofluorimeter. An outline of the steps:
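Human recombinant MT1-MMP catalytic domain at 1–2 nM in 50 mM Tris–HCl pH 7.5, 150 mM NaCl, 5 mM CaCl₂ at 25 °C. Inhibitors at 5–7 concentrations preincubated with enzyme for 30 min, then quenched fluorogenic peptide substrate added. Percent inhibition measured in triplicate within a 20–80% inhibition range.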

In the next test the target is T1, Interstitial collagenase (Homo sapiens, UniProt P03956).
T1 sequence (P03956 whole entry): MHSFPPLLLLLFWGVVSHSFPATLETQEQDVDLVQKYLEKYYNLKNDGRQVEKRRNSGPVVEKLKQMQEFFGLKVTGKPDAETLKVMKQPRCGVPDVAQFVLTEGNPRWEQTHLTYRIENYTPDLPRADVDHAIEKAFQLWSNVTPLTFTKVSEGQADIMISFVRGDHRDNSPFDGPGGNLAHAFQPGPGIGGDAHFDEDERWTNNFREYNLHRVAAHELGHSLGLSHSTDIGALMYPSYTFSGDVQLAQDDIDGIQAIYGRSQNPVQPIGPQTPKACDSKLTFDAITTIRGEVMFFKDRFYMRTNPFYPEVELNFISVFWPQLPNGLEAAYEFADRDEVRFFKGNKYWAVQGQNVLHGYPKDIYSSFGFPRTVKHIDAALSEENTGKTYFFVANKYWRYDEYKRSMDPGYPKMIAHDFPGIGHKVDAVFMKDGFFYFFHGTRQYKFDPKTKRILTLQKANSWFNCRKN
Briefly: Inhibition of human recombinant pro-MMP1 by spectrofluorimeter.

Test [3] addresses Matrix metalloproteinase-9 (Homo sapiens, UniProt P14780). Briefly: Inhibition of human recombinant pro-MMP9 by spectrofluorimeter. Put shortly:
(§1)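 Pro-enzymes (human recombinant) freshly activated with […] at 37 °C for 2 h. Activated MMP at 1–2 nM in 50 mM Tris–HCl pH 7.5, 150 mM NaCl, 5 mM CaCl₂ at 25 °C, preincubated 30 min with inhibitor before quenched fluorogenic substrate. Percent inhibition from triplicates at 5–7 concentrations within the 20–80% range.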

A further test addresses Stromelysin-1 (Homo sapiens, UniProt P08254). Briefly: Inhibition of human recombinant MMP3 catalytic domain by spectrofluorimeter. Put shortly: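 MMP-3 human recombinant catalytic domain (1–2 nM) was assayed in 50 mM Tris–HCl pH 7.5, 5 mM CaCl₂, […] at 25 °C. Enzyme and inhibitor were preincubated for 30 min before quenched fluorogenic substrate was added. Triplicate percent inhibition was taken at 5–7 inhibitor concentrations spanning 20–80% inhibition.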

Another test concerns the target T2, Matrilysin (Homo sapiens, UniProt P09237).
T2 sequence (P09237 whole entry): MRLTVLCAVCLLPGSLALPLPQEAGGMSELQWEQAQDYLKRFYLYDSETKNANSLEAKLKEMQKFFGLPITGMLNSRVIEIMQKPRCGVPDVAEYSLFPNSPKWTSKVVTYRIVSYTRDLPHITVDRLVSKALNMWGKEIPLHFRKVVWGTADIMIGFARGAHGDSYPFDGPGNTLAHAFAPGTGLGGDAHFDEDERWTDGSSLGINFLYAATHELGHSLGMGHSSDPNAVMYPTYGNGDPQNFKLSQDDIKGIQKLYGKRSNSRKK
Nature of the test: Inhibition of human recombinant pro-MMP7 by spectrofluorimeter. Put shortly:
as §1

For the next test, the species on record is Homo sapiens. Briefly: Selectivity ratio of IC50 for human recombinant pro-MMP2 to IC50 for human recombinant pro-MMP1.

Stromelysin-1, sequence (P08254 whole entry, the tested form may be a part): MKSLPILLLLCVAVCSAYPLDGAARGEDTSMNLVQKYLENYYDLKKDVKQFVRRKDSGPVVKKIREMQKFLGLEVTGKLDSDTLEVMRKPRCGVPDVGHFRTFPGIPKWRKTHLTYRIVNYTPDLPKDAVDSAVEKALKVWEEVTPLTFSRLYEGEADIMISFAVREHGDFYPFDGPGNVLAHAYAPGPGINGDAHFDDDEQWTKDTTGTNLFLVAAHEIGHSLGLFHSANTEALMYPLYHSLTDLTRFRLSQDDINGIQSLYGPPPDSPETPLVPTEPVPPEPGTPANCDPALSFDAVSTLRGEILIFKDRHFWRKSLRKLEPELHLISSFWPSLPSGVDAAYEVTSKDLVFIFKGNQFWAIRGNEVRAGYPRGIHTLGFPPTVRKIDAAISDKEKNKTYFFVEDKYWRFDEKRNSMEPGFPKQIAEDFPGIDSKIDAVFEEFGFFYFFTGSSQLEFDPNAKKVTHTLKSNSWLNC
Matrix metalloproteinase-9, sequence (P14780 whole entry): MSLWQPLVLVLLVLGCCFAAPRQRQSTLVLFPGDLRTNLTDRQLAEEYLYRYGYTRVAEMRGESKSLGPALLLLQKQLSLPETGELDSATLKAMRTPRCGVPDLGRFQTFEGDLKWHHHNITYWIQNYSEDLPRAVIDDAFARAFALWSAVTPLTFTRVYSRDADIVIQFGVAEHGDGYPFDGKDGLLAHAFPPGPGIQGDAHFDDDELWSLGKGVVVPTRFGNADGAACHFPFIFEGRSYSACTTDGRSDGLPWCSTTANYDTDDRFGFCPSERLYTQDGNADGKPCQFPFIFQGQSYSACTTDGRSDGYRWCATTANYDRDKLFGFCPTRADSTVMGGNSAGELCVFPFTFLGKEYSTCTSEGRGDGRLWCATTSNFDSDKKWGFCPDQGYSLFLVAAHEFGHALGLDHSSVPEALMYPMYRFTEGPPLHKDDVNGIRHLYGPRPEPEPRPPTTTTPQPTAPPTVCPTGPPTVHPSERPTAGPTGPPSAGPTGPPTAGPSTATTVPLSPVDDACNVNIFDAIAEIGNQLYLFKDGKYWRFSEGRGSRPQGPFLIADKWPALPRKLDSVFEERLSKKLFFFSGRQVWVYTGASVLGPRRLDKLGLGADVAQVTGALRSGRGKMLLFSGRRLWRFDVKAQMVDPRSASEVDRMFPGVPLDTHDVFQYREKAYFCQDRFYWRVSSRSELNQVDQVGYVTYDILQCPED
72 kDa type IV collagenase, sequence (P08253 whole entry): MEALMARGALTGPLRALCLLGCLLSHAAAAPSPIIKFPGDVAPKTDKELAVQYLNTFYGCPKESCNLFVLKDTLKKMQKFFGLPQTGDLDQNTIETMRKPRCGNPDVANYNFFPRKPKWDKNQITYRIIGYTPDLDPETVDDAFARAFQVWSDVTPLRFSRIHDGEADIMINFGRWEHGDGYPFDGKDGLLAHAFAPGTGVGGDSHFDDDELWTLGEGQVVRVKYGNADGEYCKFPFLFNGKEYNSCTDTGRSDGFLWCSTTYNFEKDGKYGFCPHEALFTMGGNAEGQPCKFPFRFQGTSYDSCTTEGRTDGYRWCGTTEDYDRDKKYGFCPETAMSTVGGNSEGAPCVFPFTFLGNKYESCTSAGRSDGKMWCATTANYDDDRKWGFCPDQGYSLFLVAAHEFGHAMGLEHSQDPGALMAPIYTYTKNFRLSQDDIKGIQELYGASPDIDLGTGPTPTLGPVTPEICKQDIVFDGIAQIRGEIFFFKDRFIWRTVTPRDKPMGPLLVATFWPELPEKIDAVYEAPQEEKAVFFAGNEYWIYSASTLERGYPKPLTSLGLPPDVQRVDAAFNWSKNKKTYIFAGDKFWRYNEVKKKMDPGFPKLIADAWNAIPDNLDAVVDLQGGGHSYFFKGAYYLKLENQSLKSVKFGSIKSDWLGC

On to `CNC(=O)[C@H](Cc1c[nH]c2ccccc12)NC(=O)[C@@H](CC(=O)NNc1ccc([N+](=O)[O-])cc1[N+](=O)[O-])CC(C)C`, for which the IC50 was 10000 nM in test [1], greater than 10000 nM in test [2] and greater than 10000 nM on Interstitial collagenase.
Regarding `CNC(=O)[C@H](Cc1c[nH]c2ccccc12)NC(=O)[C@@H](CC(=O)NNS(=O)(=O)c1ccc(N2C(=O)CCC2=O)cc1)CC(C)C`, the IC50 was determined as 8.5 nM in test [3]; 920 nM at Stromelysin-1; 79 nM in test [1]; 110 nM on Matrilysin; 720 nM in test [2]; 91 nM at Interstitial collagenase.
`CNC(=O)[C@H](Cc1c[nH]c2ccccc12)NC(=O)[C@@H](CC(=O)NNS(=O)(=O)c1ccc(Oc2ccccc2)cc1)CC(C)C`: the IC50 in test [1] is 45 nM; in test [2], 2800 nM; at Interstitial collagenase, 110 nM.
For `CCCCCCCCCCCCS(=O)(=O)NNC(=O)C[C@@H](CC(C)C)C(=O)N[C@@H](Cc1c[nH]c2ccccc12)C(=O)NC`, the IC50 in test [1] was determined as 1400 nM; in test [2], 9700 nM; at Interstitial collagenase, 980 nM.
Taken in the same sequence, the figures for `CNC(=O)[C@H](Cc1c[nH]c2ccccc12)NC(=O)[C@@H](CC(=O)NNc1ccc(OC)cc1)CC(C)C` were 10000 nM, greater than 10000 nM and 330 nM.
On to `CNC(=O)[C@H](Cc1c[nH]c2ccccc12)NC(=O)[C@@H](CC(=O)NNS(=O)(=O)c1ccc(Cl)cc1)CC(C)C`, for which the IC50 stood at 18 nM in test [1], 190 nM in test [2] and 290 nM on Interstitial collagenase.
For `CNC(=O)[C@H](Cc1c[nH]c2ccccc12)NC(=O)[C@@H](CC(=O)NNS(=O)(=O)c1c(C(C)C)cc(C(C)C)cc1C(C)C)CC(C)C`, the 50% inhibitory concentration (IC50) came to 100 nM in test [1], 3100 nM in test [2] and 4000 nM on Interstitial collagenase.
Regarding `CNC(=O)[C@H](Cc1c[nH]c2ccccc12)NC(=O)[C@@H](CC(=O)NNS(=O)(=O)c1ccc(-c2ccc(Br)cc2)cc1)CC(C)C`, the IC50 in test [3] amounted to 3 nM; on Stromelysin-1, 1700 nM; in test [1], 9.8 nM; at Matrilysin, 475 nM; in test [2], 17000 nM; at Interstitial collagenase it was 30 nM. The Ki in test [3] was 3.6 nM; at Stromelysin-1 it was 415 nM; in test [1], 8.5 nM; on Matrilysin it was 523 nM; in test [2], 1900 nM.
For the compound `CCCCCC/C=C(\CC(=O)NNS(=O)(=O)c1ccc(-c2ccc(Br)cc2)cc1)C(=O)N[C@@H](Cc1c(-c2ccccc2)[nH]c2ccccc12)C(=O)NC`, the IC50 came to 732 nM in test [3]; 174 nM on Stromelysin-1; 1270 nM in test [1]; 3780 nM in test [2]; 2040 nM at Interstitial collagenase.
Taken in the same sequence, the figures for `CNC(=O)[C@H](Cc1c[nH]c2ccccc12)NC(=O)/C(=C/CCc1ccccc1)CC(=O)NNS(=O)(=O)c1ccc(-c2ccc(Br)cc2)cc1` were 1250 nM, 3860 nM, 310 nM, 105 nM and 1030 nM.
On to `CNC(=O)[C@H](Cc1c[nH]c2ccccc12)NC(=O)[C@@H](CC(=O)NNS(=O)(=O)c1ccccc1N)CC(C)C`, for which the IC50 in test [1] is 92 nM; in test [2], 730 nM; at Interstitial collagenase, 93 nM.
Taken in the same sequence, the figures for `CCCCCCCCCCCCCCCCS(=O)(=O)NNC(=O)C[C@@H](CC(C)C)C(=O)N[C@@H](Cc1c[nH]c2ccccc12)C(=O)NC` were 300 nM, 5100 nM and 440 nM.
For the compound `CNC(=O)[C@H](Cc1c[nH]c2ccccc12)NC(=O)[C@@H](CC(=O)NNS(=O)(=O)c1ccc2ccccc2c1)CC(C)C`, the IC50 stood at 11 nM in test [3]; 1400 nM on Stromelysin-1; 37 nM in test [1]; 6150 nM at Matrilysin; 10000 nM in test [2]; 150 nM on Interstitial collagenase.
As for `CNC(=O)[C@H](Cc1c[nH]c2ccccc12)NC(=O)[C@@H](CC(=O)NNc1ccc([N+](=O)[O-])cc1)CC(C)C`, the figures for the IC50 (in test [1]; in test [2]; on Interstitial collagenase) were 10000 nM, greater than 10000 nM and greater than 10000 nM, respectively.
On to `CNC(=O)[C@H](Cc1c(-c2ccccc2)[nH]c2ccccc12)NC(=O)/C(=C/CCc1ccccc1)CC(=O)NNS(=O)(=O)c1ccc(-c2ccc(Br)cc2)cc1`, for which the IC50 in test [3] turned out to be 827 nM; at Stromelysin-1, 463 nM; in test [1], 65 nM; at Interstitial collagenase, 1080 nM. In addition, in test [2], the outcome was inactive.
With `CNC(=O)[C@H](Cc1c[nH]c2ccccc12)NC(=O)[C@@H](CC(=O)NNS(=O)(=O)c1ccc([N+](=O)[O-])cc1)CC(C)C`, the values for the IC50 (in test [1]; in test [2]; on Interstitial collagenase) were 310 nM, 1500 nM and 490 nM, respectively.
For `CNC(=O)[C@H](Cc1c[nH]c2ccccc12)NC(=O)[C@@H](CC(=O)NNS(C)(=O)=O)CC(C)C`, the values for the IC50 (in test [1]; in test [2]; at Interstitial collagenase) were 740 nM, 3700 nM and 5600 nM, respectively.
In the case of `CNC(=O)[C@H](Cc1c[nH]c2ccccc12)NC(=O)[C@@H](CC(=O)NO)CC(C)C` [ILOMASTAT], the IC50 came out at 26 nM at Stromelysin-1 and 5.2 nM in test [2].
For the compound `CCCCCC/C=C(\CC(=O)NNS(=O)(=O)c1ccc(-c2ccc(Br)cc2)cc1)C(=O)N[C@@H](Cc1c[nH]c2ccccc12)C(=O)NC`, the IC50 was 2560 nM in test [3], 2540 nM at Stromelysin-1 and 1810 nM in test [1]. In addition, the result in test [2] was inactive.
In the case of `CNC(=O)[C@H](Cc1c[nH]c2ccccc12)NC(=O)[C@@H](CC(=O)NNc1ccc(Cl)c(Cl)c1)CC(C)C`, the IC50 in test [1] came out at 10000 nM; in test [2] it was 1000 nM; on Interstitial collagenase, 5600 nM.
Regarding `CNC(=O)[C@H](Cc1c[nH]c2ccccc12)NC(=O)[C@@H](CC(=O)NNS(=O)(=O)c1ccc(C)cc1)CC(C)C`, the IC50 in test [1] amounted to 24 nM; in test [2], 2600 nM; at Interstitial collagenase, 250 nM. In addition, in the test listed under Homo sapiens, the Ratio IC50 came out at 10.
Take `CNC(=O)[C@H](Cc1c[nH]c2ccccc12)NC(=O)[C@@H](CC(=O)NNS(=O)(=O)c1ccccc1[N+](=O)[O-])CC(C)C`: the IC50 is 320 nM in test [1], 1100 nM in test [2] and 850 nM on Interstitial collagenase.
Regarding `CNC(=O)[C@H](Cc1c(-c2ccccc2)[nH]c2ccccc12)NC(=O)[C@@H](CC(=O)NNS(=O)(=O)c1ccc(-c2ccc(Br)cc2)cc1)CC(C)C`, the IC50 in test [3] is 18 nM; on Stromelysin-1, 53 nM; in test [1], 247 nM; in test [2], 1240 nM; on Interstitial collagenase, 350 nM.

What is called IC50 is the midpoint of a concentration-inhibition curve. As usually defined, the Ki is the dissociation constant of the complex between target and ligand, obtained from inhibition or displacement.

(Values after ChEMBL document CHEMBL1152126 (Bioorg Med Chem, 2008).)
